The text below walks through data of ChEMBL document CHEMBL4028872, “Structure-Activity Relationship, Pharmacological Characterization, and Molecular Modeling of Noncompetitive Inhibitors of the Betaine/γ-Aminobutyric Acid Transporter 1 (BGT1)” (J Med Chem, 2017).

Series [1] is described as follows: Solubility of compound in pH 7.4 phosphate buffer after 24 hrs by HPLC-UV method. It counts as physicochemical.
Series [2] concerns the target Sodium- and chloride-dependent GABA transporter 1 (Homo sapiens, UniProt P30531). It counts as cell-based.
Series [3] has as its target T1, GABA transporter 2 (Mus musculus, UniProt P31651).
T1 sequence (P31651 whole entry): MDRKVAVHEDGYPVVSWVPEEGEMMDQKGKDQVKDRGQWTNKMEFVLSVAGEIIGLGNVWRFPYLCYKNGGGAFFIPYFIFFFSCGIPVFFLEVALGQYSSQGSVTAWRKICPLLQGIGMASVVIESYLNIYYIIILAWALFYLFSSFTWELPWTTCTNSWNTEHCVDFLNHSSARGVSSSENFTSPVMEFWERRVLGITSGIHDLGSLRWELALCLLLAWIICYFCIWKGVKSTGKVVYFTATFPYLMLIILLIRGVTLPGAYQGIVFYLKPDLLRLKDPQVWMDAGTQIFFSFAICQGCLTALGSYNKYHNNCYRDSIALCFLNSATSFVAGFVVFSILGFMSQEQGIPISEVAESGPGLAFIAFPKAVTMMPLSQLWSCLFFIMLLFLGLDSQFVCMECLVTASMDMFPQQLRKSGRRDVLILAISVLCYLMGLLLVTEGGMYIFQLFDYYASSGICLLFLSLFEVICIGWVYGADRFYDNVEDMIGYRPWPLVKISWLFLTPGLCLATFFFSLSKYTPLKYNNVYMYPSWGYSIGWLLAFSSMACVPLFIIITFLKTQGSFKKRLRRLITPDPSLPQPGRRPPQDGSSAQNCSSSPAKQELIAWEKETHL
As to the kind of experiment: Inhibition of mouse BGT1 expressed in HEK293 cells assessed as reduction in [3H]GABA uptake after 3 mins by scintillation counting method. It counts as cell-based. The note with it: read-out: IC50. Put shortly:
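HEK293 lines stably expressing a single mouse GAT subtype, kept under blasticidin-S (5 µg/mL) selection. Cells were assayed about 24 h after plating with 30 nM [3H]GABA plus varying compound concentrations for 3 min at 37 °C in HBSS buffered with 20 mM HEPES (1 mM CaCl2, 1 mM MgCl2, pH 7.4). Cells were washed ice-cold and radioactivity counted. IC50 came from sigmoidal variable-slope fits.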

In series [4] the target is D(2) dopamine receptor (Homo sapiens) (UniProt P14416). The experiment in a line: Displacement of [3H]N-methylspiperone from human Dopamine receptor D2 receptor expressed in fibroblast cell membranes at 10 uM after 90 mins by scintillation counting method. In general terms: In a radioligand displacement assay an active substance lowers the binding of a labelled ligand.
Chain of D(2) dopamine receptor (Homo sapiens) (P14416 whole entry): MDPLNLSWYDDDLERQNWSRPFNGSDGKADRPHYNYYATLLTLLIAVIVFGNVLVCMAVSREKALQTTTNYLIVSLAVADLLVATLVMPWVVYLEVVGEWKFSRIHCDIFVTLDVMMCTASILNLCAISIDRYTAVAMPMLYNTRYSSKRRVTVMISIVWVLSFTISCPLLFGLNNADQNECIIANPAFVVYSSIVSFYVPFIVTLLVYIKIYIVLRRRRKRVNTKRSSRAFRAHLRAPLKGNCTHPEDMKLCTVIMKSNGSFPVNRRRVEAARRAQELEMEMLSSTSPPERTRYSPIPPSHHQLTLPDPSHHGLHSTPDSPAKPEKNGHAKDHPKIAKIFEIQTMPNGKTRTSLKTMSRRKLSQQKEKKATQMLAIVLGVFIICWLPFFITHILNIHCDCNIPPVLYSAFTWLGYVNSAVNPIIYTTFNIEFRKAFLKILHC

The species named for series [5] is Homo sapiens. As to the kind of experiment: Binding affinity to sigma receptor (unknown origin).
Series [6] deals with Sodium- and chloride-dependent betaine transporter (Homo sapiens, UniProt P48065, I386F). The experiment in a line: Inhibition of human BGT1 I386F mutant expressed in tsA201 cells assessed as reduction in [3H]GABA uptake after 3 mins by scintillation counting method. Type of series: cell-based. Put shortly:
(§1)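 tsA201 cells transiently transfected with wild-type or mutant human BGT1 (PolyFect) were plated about 24 h before assay. Three ice-cold washes followed, then scintillation counting.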

The target in series [7] is Sodium- and chloride-dependent betaine transporter (Homo sapiens, UniProt P48065, Y453S). As to the kind of experiment: Inhibition of human BGT1 Y453S mutant expressed in tsA201 cells assessed as reduction in [3H]GABA uptake after 3 mins by scintillation counting method. Type of series: cell-based. Put shortly: as §1
Chain of Sodium- and chloride-dependent betaine transporter (Homo sapiens, UniProt P48065, Y453S) (P48065 whole entry Y453S): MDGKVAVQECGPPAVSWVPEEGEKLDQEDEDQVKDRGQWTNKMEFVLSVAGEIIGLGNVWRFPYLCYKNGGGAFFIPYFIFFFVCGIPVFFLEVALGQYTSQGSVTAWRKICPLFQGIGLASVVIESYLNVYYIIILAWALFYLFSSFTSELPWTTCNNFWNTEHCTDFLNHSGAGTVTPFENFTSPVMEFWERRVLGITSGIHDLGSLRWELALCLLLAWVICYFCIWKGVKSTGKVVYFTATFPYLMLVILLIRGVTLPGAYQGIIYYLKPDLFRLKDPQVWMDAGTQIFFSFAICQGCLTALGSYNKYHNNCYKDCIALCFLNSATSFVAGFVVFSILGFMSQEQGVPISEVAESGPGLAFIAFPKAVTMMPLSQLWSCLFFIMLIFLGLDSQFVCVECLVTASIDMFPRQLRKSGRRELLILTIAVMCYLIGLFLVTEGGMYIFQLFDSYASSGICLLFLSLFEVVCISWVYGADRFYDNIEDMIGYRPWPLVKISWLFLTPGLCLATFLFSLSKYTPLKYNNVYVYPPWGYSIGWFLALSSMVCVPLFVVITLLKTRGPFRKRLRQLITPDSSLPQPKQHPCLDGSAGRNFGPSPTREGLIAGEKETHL
For series [8], the target named is Sodium- and chloride-dependent betaine transporter (Homo sapiens, UniProt P48065, Y453S/Y454A). As to the kind of experiment: Inhibition of human BGT1 Y453S/Y454A double mutant expressed in tsA201 cells assessed as reduction in [3H]GABA uptake after 3 mins by scintillation counting method. It counts as cell-based. Put shortly: as §1
Chain of Sodium- and chloride-dependent betaine transporter (Homo sapiens, UniProt P48065, Y453S/Y454A) (P48065 whole entry Y453S/Y454A): as the sequence (P48065 whole entry Y453S) above, with Y454A counted along it
The target in series [9] is T2, Sodium- and chloride-dependent betaine transporter (Homo sapiens, UniProt P48065). As to the kind of experiment: Inhibition of human BGT1/human GAT3 chimera B expresses in tsA201 cells assessed as reduction in [3H]GABA uptake after 3 mins by scintillation counting method. Type of series: cell-based. The method in brief: (§2)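 BGT1/GAT3 chimeric constructs transiently expressed in tsA201 cells. After about 24 h, cells were washed in HEPES-buffered HBSS (1 mM CaCl2, 1 mM MgCl2, pH 7.4). IC50 came from variable-slope sigmoidal regression. Triplicates, at least two independent experiments.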
T2 sequence (P48065 whole entry, looked up): as the sequence (P48065 whole entry Y453S) above, with S453Y counted along it

The target of series [10] is Alpha-2C adrenergic receptor (Homo sapiens) (UniProt P18825). The experiment in a line: Displacement of [3H]rauwolscine from human alpha-2C adrenergic receptor expressed in MDCK cell membranes at 10 uM after 90 mins by scintillation counting method.
Chain of Alpha-2C adrenergic receptor (Homo sapiens) (P18825 whole entry): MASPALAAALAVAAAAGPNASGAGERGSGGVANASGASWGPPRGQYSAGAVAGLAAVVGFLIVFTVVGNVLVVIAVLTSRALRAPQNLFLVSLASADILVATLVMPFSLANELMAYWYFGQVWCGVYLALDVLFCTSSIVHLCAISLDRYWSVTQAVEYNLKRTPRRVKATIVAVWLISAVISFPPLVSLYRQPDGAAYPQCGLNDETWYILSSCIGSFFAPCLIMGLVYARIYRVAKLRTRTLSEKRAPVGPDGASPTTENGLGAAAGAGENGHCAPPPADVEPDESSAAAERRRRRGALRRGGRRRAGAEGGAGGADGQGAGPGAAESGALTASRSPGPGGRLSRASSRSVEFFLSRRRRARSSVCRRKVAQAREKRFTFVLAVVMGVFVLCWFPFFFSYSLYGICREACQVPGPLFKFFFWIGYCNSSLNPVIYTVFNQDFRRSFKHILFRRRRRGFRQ
The target in series [11] is Sodium- and chloride-dependent betaine transporter (Homo sapiens, UniProt P48065, K310N). As to the kind of experiment: Inhibition of human BGT1 K310N mutant expressed in tsA201 cells assessed as reduction in [3H]GABA uptake after 3 mins by scintillation counting method. Type of series: cell-based. The method in brief: (§3)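 Site-directed mutant transporters transiently transfected (PolyFect) into tsA201 cells, plated and used about 24 h later. Cells were washed with HBSS containing 20 mM HEPES, 1 mM CaCl2 and 1 mM MgCl2, pH 7.4. IC50 was taken from variable-slope sigmoidal fits. Triplicates, at least three independent experiments.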
Chain of Sodium- and chloride-dependent betaine transporter (Homo sapiens, UniProt P48065, K310N) (P48065 whole entry K310N): as the sequence (P48065 whole entry Y453S) above, with K310N, S453Y counted along it

Series [12] addresses Sodium- and chloride-dependent betaine transporter (Homo sapiens, UniProt P48065, H312N). The experiment in a line: Inhibition of human BGT1 H312N mutant expressed in tsA201 cells assessed as reduction in [3H]GABA uptake after 3 mins by scintillation counting method. It counts as cell-based. The method in brief: as §3
Series [13] concerns the target Sodium- and chloride-dependent betaine transporter (Homo sapiens, UniProt P48065, A328G). The experiment in a line: Inhibition of human BGT1 A328G mutant expressed in tsA201 cells assessed as reduction in [3H]GABA uptake after 3 mins by scintillation counting method. It counts as cell-based. The method in brief: as §3
The target in series [14] is Sodium- and chloride-dependent betaine transporter (Homo sapiens, UniProt P48065, S345A). The experiment in a line: Inhibition of human BGT1 S345A mutant expressed in tsA201 cells assessed as reduction in [3H]GABA uptake after 3 mins by scintillation counting method. It counts as cell-based. Put shortly: as §3
Chain of Sodium- and chloride-dependent betaine transporter (Homo sapiens, UniProt P48065, S345A) (P48065 whole entry S345A): as the sequence (P48065 whole entry Y453S) above, with S345A, S453Y counted along it
The target of series [15] is Sodium- and chloride-dependent betaine transporter (Homo sapiens, UniProt P48065, Q346Y). As to the kind of experiment: Inhibition of human BGT1 Q346Y mutant expressed in tsA201 cells assessed as reduction in [3H]GABA uptake after 3 mins by scintillation counting method. It counts as cell-based. Put shortly: as §3
Chain of Sodium- and chloride-dependent betaine transporter (Homo sapiens, UniProt P48065, Q346Y) (P48065 whole entry Q346Y): as the sequence (P48065 whole entry Y453S) above, with Q346Y, S453Y counted along it
The target in series [16] is Sodium- and chloride-dependent betaine transporter (Homo sapiens, UniProt P48065, F367Y). The experiment in a line: Inhibition of human BGT1 F367Y mutant expressed in tsA201 cells assessed as reduction in [3H]GABA uptake after 3 mins by scintillation counting method. It counts as cell-based. Put shortly:
as §3

In series [17] the target is Sodium- and chloride-dependent betaine transporter (Homo sapiens, UniProt P48065, S381A). As to the kind of experiment: Inhibition of human BGT1 S381A mutant expressed in tsA201 cells assessed as reduction in [3H]GABA uptake after 3 mins by scintillation counting method. It counts as cell-based. Put shortly:
as §3

Series [18] has as its target Sodium- and chloride-dependent betaine transporter (Homo sapiens, UniProt P48065, I386M). As to the kind of experiment: Inhibition of human BGT1 I386M mutant expressed in tsA201 cells assessed as reduction in [3H]GABA uptake after 3 mins by scintillation counting method. Type of series: cell-based. Put shortly:
as §3

For series [19], the target named is T2, Sodium- and chloride-dependent betaine transporter. The experiment in a line: Inhibition of human BGT1/human GAT3 chimera D expresses in tsA201 cells assessed as reduction in [3H]GABA uptake after 3 mins by scintillation counting method. Type of series: cell-based. Put shortly: as §2

Molecules are shown by their SMILES. In brackets after ≈: the same amount, converted by molar mass. Activity calls are given as the source filed them. The calls are words filed in the database; no cut-off is given here. A value given as a limit tells only on which side of the number the result lay.

Chain of Sodium- and chloride-dependent betaine transporter (Homo sapiens, UniProt P48065, I386F) (P48065 whole entry I386F): as the sequence (P48065 whole entry Y453S) above, with I386F, S453Y counted along it
Chain of Sodium- and chloride-dependent betaine transporter (Homo sapiens, UniProt P48065, F367Y) (P48065 whole entry F367Y): as the sequence (P48065 whole entry Y453S) above, with F367Y, S453Y counted along it
Chain of Sodium- and chloride-dependent GABA transporter 1 (P30531 whole entry): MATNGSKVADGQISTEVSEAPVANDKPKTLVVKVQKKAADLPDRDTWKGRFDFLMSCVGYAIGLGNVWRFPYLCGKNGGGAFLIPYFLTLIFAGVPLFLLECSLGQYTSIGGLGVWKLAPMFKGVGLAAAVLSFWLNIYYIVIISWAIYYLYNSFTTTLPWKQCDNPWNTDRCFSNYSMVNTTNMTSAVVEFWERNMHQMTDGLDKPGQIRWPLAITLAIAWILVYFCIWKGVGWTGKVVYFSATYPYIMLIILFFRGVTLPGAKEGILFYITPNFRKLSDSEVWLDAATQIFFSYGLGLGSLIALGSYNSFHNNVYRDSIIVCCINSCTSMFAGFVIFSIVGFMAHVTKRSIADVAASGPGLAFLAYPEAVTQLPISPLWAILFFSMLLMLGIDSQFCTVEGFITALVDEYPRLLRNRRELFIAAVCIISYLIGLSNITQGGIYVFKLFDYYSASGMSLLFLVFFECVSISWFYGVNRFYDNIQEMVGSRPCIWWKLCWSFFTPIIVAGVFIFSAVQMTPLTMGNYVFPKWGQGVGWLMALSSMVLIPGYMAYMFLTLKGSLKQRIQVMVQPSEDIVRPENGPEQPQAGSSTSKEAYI
Chain of Sodium- and chloride-dependent betaine transporter (Homo sapiens, UniProt P48065, H312N) (P48065 whole entry H312N): as the sequence (P48065 whole entry Y453S) above, with H312N, S453Y counted along it
Chain of Sodium- and chloride-dependent betaine transporter (Homo sapiens, UniProt P48065, A328G) (P48065 whole entry A328G): as the sequence (P48065 whole entry Y453S) above, with A328G, S453Y counted along it
Chain of Sodium- and chloride-dependent betaine transporter (Homo sapiens, UniProt P48065, I386M) (P48065 whole entry I386M): as the sequence (P48065 whole entry Y453S) above, with I386M, S453Y counted along it
Chain of Sodium- and chloride-dependent betaine transporter (Homo sapiens, UniProt P48065, S381A) (P48065 whole entry S381A): as the sequence (P48065 whole entry Y453S) above, with S381A, S453Y counted along it

In the case of `O=C(NC1CCN(Cc2ccccc2)CC1)c1ccc(Cl)nc1Cl`, the solubility (commonly the concentration that dissolves in the medium under given conditions) at 24 h in series [1] is 610 µg/mL (≈ 1670 µM). In addition, the IC50 was greater than 1000 µM in series [2] (read-out: IC50); 37 µM in [3]; 47 µM in [6] (read-out: IC50); 43.7 µM in [6] (read-out: pIC50 (converted)); 25 µM in series [7]; 15 µM in series [8] (read-out: IC50). Besides, the IC50 in [8] (read-out: pIC50 (converted)) was 12.9 µM; in series [9] it was greater than 1000 µM. Further, in series [4], the inhibition entry is “inactive”. Moreover, in [5], the outcome was Active.

`O=C(NC1CCN(Cc2ccccc2)CC1)c1ccc(Cl)cc1Cl` registered a solubility at 24 h in [1] of 40 µg/mL (≈ 110 µM). In addition, the IC50 in [2] was greater than 100 µM; in [3], 32 µM; in series [11] it was 10 µM; in series [12], 8 µM; in series [13], 7 µM; in series [14], 21 µM. Also, the IC50 is 14 µM in series [15]; 5 µM in series [16] (read-out: IC50); 6.03 µM in series [16] (read-out: pIC50 (converted)); 13 µM in series [17]; 7 µM in [18]; 8 µM in [6] (read-out: IC50). The IC50 is 19 µM in series [7], 6 µM in series [8] (read-out: IC50), greater than 1000 µM in [9] and 2 µM in series [19]. In addition, the inhibition result in series [4] and in series [10] was “Active” in each case. In addition, in [19], the pIC50 – broadly, the negative decadic logarithm of the IC50, by convention in mol/L – came out at 5.79.
